# Assay outcomes from PubChem.
# Most compounds without a hit are left out; they make up all but 2.3% or so of the library.
# TRPC4 inh: blocks the mouse TRPC4 cation channel | Q9QUQ5 | HEK293 TRPC4beta/mu-opioid, DAMGO-evoked Fluo4 calcium flux; stronger effect = lower value | B-score at 10 µM | 300,000 compounds, 0.39% hits | AID 2247;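 active = B-score over 3 SD under the library average, no early fluorescence shift, positive overall ratio signal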
# Target sequence (Q9QUQ5 whole entry, looked up): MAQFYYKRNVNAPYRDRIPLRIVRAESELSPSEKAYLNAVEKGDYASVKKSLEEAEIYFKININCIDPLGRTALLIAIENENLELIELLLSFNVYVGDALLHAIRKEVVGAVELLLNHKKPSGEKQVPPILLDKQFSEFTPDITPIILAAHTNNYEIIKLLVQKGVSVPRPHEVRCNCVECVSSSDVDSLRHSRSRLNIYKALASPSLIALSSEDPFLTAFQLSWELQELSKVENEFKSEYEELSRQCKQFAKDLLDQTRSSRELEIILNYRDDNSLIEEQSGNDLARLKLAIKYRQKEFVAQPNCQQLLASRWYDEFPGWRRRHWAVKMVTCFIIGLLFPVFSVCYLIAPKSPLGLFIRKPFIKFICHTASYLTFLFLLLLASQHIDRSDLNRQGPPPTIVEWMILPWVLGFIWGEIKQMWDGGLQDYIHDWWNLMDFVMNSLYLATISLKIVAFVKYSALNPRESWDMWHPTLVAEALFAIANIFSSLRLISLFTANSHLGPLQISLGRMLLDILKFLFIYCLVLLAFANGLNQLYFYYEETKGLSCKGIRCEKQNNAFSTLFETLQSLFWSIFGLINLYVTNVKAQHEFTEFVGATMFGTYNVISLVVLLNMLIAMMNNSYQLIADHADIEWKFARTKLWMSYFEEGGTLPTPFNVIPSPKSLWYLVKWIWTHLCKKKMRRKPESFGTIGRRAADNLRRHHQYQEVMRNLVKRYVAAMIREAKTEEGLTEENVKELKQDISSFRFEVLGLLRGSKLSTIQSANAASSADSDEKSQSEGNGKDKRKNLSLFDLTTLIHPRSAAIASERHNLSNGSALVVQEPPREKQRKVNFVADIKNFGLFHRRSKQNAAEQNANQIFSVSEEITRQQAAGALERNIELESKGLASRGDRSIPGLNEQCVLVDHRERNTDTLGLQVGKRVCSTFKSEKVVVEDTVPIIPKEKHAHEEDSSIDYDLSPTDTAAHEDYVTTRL
#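 material = TRPC4beta/mu-opioid receptor HEK293 cell line | probe or stimulus = sequential submaximal and maximal DAMGO stimulation | compound dosing = one concentration per compound | measured by = Fluo4 Ca2+ flux fluorescence | evaluation = integrated fluorescence ratio relative to baseline, converted to per-well B score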
# TRPC6 inh: inhibitors of mouse TRPC6 channel; Q61143; HEK293-TRPC6, membrane potential dye, ACh-evoked depolarization; stronger effect = lower value; B-score at 10 µM; 310,000 compounds, 1.1% hits;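 active = B-score under library mean minus 3 SD, initial fluorescence not abnormally high, positive integrated signal ratio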;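 also: B-score derived from integrated fluorescence ratio over the kinetic read; more negative B-score means stronger inhibition of depolarization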
# TRPC4 act: TRPC4 (mouse) channel activation. HEK293 TRPC4beta/mu-opioid, Fluo4 calcium fluorescence; stronger effect = higher value. B-score at 10 µM. 310,000 compounds, 0.49% hits. AID 2237;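 active = B-score above 5 SD of library B-scores, and initial fluorescence ratio not above library mean plus 5 SD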;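 also: positive B-score marks a calcium rise read as TRPC4 activation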
#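 Technique: kinetic Fluo4 calcium fluorescence; Test system: TRPC4beta and mu-opioid receptor HEK293 stable cells; Measure: B-scored integrated calcium fluorescence ratio; Benchmarks: low control buffer alone, high control maximal DAMGO; Schedule: 45 min room-temperature Fluo4 loading, 110 s read.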
# TRPC4 potent: TRPC4 (mouse) allosteric potentiation | Q9QUQ5 | HEK293 TRPC4beta/mu-opioid, DAMGO EC20, Fluo-4 Ca2+ flux; stronger effect = higher value | B-score at 10 µM | 310,000 compounds, 0.42% hits | AID 2227;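 active = B-score of calcium response area above 5 SD of library B-scores, with initial fluorescence ratio within 5 SD of library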;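 also: B-score of integrated fluorescence ratio over time as area under calcium response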
# TRPC6 act: mouse TRPC6 channel activation. Q61143. HEK293-TRPC6 membrane potential dye fluorescence; stronger effect = higher value. B-score at 10 µM. 310,000 compounds, 0.13% hits. AID 2550;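 active = B-score of the integrated fluorescence ratio above library mean plus 3 SD, and starting fluorescence ratio within library mean plus 5 SD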;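 also: higher score means more depolarization so channel activation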
# TRPC4 sel inh 2: mouse TRPC4 off-target activity of TRPC6 inhibitors, second screen. shares compounds with TRPC6 inh. HEK293 TRPC4/MOR, membrane potential dye fluorescence; channel activated by saturating DAMGO dose. inhibition, % at 10 µM. 920 compounds, 42% hits;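 active = compounds whose fluorescence signal differed from control wells by over 3 SD, either direction, in both duplicate plates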
# TRPC4 spec: mouse TRPC4 off-target activity of TRPC6 inhibitors; 920 compounds, 61% hits; HEK293 TRPC4/mu-opioid, membrane potential fluorescence; shares compounds with TRPC6 inh; activity change, negative = inhibition, % at 10 µM;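 active = rise or fall in signal beyond 3 SD of buffer-only wells in both replicate plates, either sign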;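 also: integrated kinetic ratio of fluorescence range over baseline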
# HEK293 MPD ctr 2-1: parental HEK293 nonspecific activity of TRPC6 inhibitors, second screen; 920 compounds, 31% hits; parental HEK293 membrane potential dye fluorescence; maximal acetylcholine challenge after compound addition; signal change vs control, % at 10 µM; AID 2779; shares compounds with TRPC6 inh;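 active = membrane potential signal moving either way by over 3 SD of the maximum-effect control, in both duplicate plates, meaning non-specific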
# HEK293 MPD ctr-1: checks TRPC6 inhibitor effects in parental HEK293 cells. shares compounds with TRPC6 inh. parental HEK293 membrane potential dye fluorescence. membrane potential signal change, % at 10 µM. 920 compounds, 60% hits. AID 2780;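 active = membrane potential signal shifting up or down by more than 3 SD of buffer-only wells, on both duplicate plates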
# HEK293 MPD ctr-2: counter-screen for TRPC6 modulators: effect in parental HEK293 cells; shares compounds with TRPC6 inh; membrane potential dye fluorescence; membrane potential signal change, % at 10 µM; 2,400 compounds, 51% hits; AID 488924;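 active = membrane potential signal moves up or down beyond 5 SD from buffer-only wells, on both duplicate plates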
# HEK293 MPD ctr 2-2: parental HEK293 nonspecific activity of TRPC6 modulators, second screen. membrane potential dye fluorescence; after compound, maximal acetylcholine stimulation. 2,400 compounds, 14% hits. inhibition, % at 10 µM. shares compounds with TRPC6 inh;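 active = membrane potential signal drops by more than 5 SD from the mean control signal, in both duplicate plates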;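 also: plate controls were acetylcholine ECmax control wells for no effect and buffer only wells for full effect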
# TRPC4/MOR mod: mouse TRPC4 off-target activity of TRPC6 modulators; shares compounds with TRPC6 inh; HEK293 TRPC4/mu-opioid, membrane potential fluorescence; percent change from control (negative = decrease, positive = increase), % at 10 µM; 2,400 compounds, 69% hits;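 active = membrane potential signal moved up or down beyond 5 SD of buffer control wells, in both duplicate plates, actives on both sides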;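 also: plate controls were assay buffer wells for no effect and DAMGO maximal-effect wells for full effect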
# TRPC4 ctr inh 2: mouse TRPC4 off-target activity of TRPC6 modulators, second screen; 2,400 compounds, 55% hits; inhibition, % at 10 µM; HEK293 TRPC4/mu-opioid, membrane potential dye fluorescence; stimulated with maximal-effect DAMGO; shares compounds with TRPC6 inh;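 active = drop in membrane potential signal beyond 5 SD of the control wells in both duplicate plates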;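 also: TRPC4 counter screen for TRPC6 hits run under conditions tuned for TRPC6 not TRPC4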
# TRPC6 inh conf: confirmation of mouse TRPC6 inhibitors; 3,300 compounds, 43% hits; shares compounds with TRPC6 inh; HEK293-TRPC6, membrane potential dye, ACh-evoked depolarization; inhibition, % at 10 µM; AID 488960;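 active = fluorescence ratio falls more than 5 SD below the full-stimulation control mean, in both duplicate runs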;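 also: integrated fluorescence ratio of peak minus minimum over baseline after agonist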
# TRPC6 act confirm: mouse TRPC6 activator confirmation | HEK293-TRPC6 membrane potential dye fluorescence, FDSS | shares compounds with TRPC6 inh | 2,800 compounds, 11% hits | activation, % at 10 µM;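 active = ratio signal rise beyond 5 SD above unstimulated control wells' mean, seen in both duplicate runs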;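 also: plate controls were buffer EC0 wells for no effect and acetylcholine ECmax response for full effect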
# * = called active by the depositor; i = inactive; . = no result shown.
SMILES,TRPC4 inh,TRPC6 inh,TRPC4 act,TRPC4 potent,TRPC6 act,HEK293 MPD ctr-2,HEK293 MPD ctr 2-2,TRPC4/MOR mod,TRPC4 ctr inh 2,TRPC6 inh conf,TRPC6 act confirm,others
CC(C)Cc1nc(SCC(=O)NCC2CCCO2)c2c(=O)n(C)c(=O)n(C)c2n1 (stereo not given),i,i,i,i,i,.,.,.,.,.,.,
Cc1cccc(OCc2nnc(SCc3cc(=O)n4cc(Br)ccc4n3)o2)c1,i,-8*,i,i,i,.,.,.,.,i,i,TRPC4 sel inh 2=i;TRPC4 spec=0.1%*;HEK293 MPD ctr 2-1=i;HEK293 MPD ctr-1=0.6%*
Cc1cc(C)cc(N(CC(=O)NC(C)(C)C)C(=O)CNC(=O)c2cccs2)c1,i,-5.43*,i,i,i,i,i,i,i,i,i,
COc1ccc(OCC(O)Cn2c(=N)n(Cc3ccccc3)c3ccccc32)cc1 (stereo not given),i,i,i,i,i,.,.,.,.,.,.,
Cc1cccc[n+]1CC(=O)Nc1ccc([N+](=O)[O-])cc1Cl,i,i,i,i,i,.,.,.,.,.,.,
CCOCCCNC(=S)Nc1ccc2nc(N3CCCC3)cc(C)c2c1,i,-5.63*,i,i,i,-138.5%*,i,-25.5%*,40.5%*,44.5%*,i,
CCc1cccc(OCCCCNCCCOC)c1,i,i,i,i,i,.,.,.,.,.,.,
C/C(=N\NC(=O)c1ccncc1)c1cccc(NC(=O)c2ccc(C(C)(C)C)cc2)c1,i,i,i,i,i,.,.,.,.,.,.,
CCC(=O)N/C(=N/c1nc(C)cc(C)n1)Nc1cccc(OC)c1,i,-5.78*,i,i,i,i,i,i,i,i,i,
N=C1c2ccccc2CN1NC(=O)c1cccc(S(=O)(=O)N2CCOCC2)c1,i,i,i,i,i,.,.,.,.,.,.,
Cc1ccc([N+](=O)[O-])cc1S(=O)(=O)NCCc1c(C)[nH]c2c(C)cccc12,i,i,i,i,i,.,.,.,.,.,.,
COc1ccc(C2(C)NC(=O)N(CC(=O)Nc3cccnc3Cl)C2=O)cc1 (stereo not given),i,i,i,i,i,.,.,.,.,.,.,
CC[n+]1c(/C=C/N(C)c2ccccc2)oc2ccc(F)cc21,i,i,i,i,i,.,.,.,.,.,.,
CCOc1ccc(CCNC(=O)C2CCCN(c3nnc(-n4cccc4)s3)C2)cc1OCC (stereo not given),i,-5.45*,i,i,i,i,i,i,i,i,i,
Cc1sc(N2CCN(S(=O)(=O)c3ccc4c(c3)NC(=O)CO4)CC2)nc1-c1ccccc1,i,i,i,i,i,.,.,.,.,.,.,
COc1ccc(Br)cc1CNC(=O)CN1C(=O)C(c2ccccc2)Oc2cccnc21 (stereo not given),i,i,i,i,i,.,.,.,.,.,.,
O=C(/C=C/c1ccccc1)C1=C(O)C(=O)N(CCO)C1c1ccccc1[N+](=O)[O-] (stereo not given),i,i,i,i,12.7*,119.5%*,i,16.5%*,i,i,62.0%*,
COc1ccc(C2=CSC3=NCCN23)cc1Br,i,-5.22*,i,i,i,i,i,i,35.5%*,i,i,
CN(C(=O)COC(=O)c1ccc(F)c(S(=O)(=O)N2CCOCC2)c1)C1CCS(=O)(=O)C1 (stereo not given),i,i,i,i,i,.,.,.,.,.,.,
CC(C)C(C(=O)NCC1CCCO1)N(Cc1ccccc1)C(=O)CNS(=O)(=O)c1ccccc1 (stereo not given),i,i,i,i,i,.,.,.,.,.,.,
O=C(Nc1c[nH]c(=O)[nH]c1=O)c1ccccc1Cl,i,i,i,i,i,.,.,.,.,.,.,
Cc1ccc(-c2c[n+](CC(=O)Nc3c(C)cccc3C)c3n2CCC3)cc1,i,i,i,i,i,.,.,.,.,.,.,
CN(C)CCSc1nc(N)c2c3c(sc2n1)CN(C)CC3,i,-8.56*,i,i,i,-209.5%*,i,-39.0%*,46.5%*,55.0%*,i,
Cc1ccc(Nc2nc(N)c3ccccc3n2)cc1C,i,-11.7*,i,i,i,-94.5%*,65.0%*,-36.0%*,78.0%*,66.0%*,i,
Cc1ccc(-n2c(-c3ccc(Cl)cc3)c[n+]3c2CCC3)cc1,i,-5.23*,i,i,i,i,i,i,46.0%*,i,i,
COc1ccc(-c2csc(N(CCCN(C)C)C(=O)c3ccc(C)cc3)n2)cc1,i,-6.49*,i,i,i,i,i,i,81.5%*,56.0%*,i,
